Assay results from ChEMBL document CHEMBL4513216, “Probing the Open Global Health Chemical Diversity Library for Multistage-Active Starting Points for Next-Generation Antimalarials” (ACS Infect Dis, 2020).

Test: Toxicity liver stage against HepG2, at 10uM
Type: cell-based
Set-up: test concentration 10 uM, cell line HepG2-A16-CD81EGFP
Conditions: human, HepG2-A16-CD81EGFP cells; read-out: INHIBITION
How it was run: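 Uninfected HepG2-A16-CD81EGFP cells, 3 × 10^3 per well, 1536-well, plated on prespotted compound at 10 μM final, parasite-free screening media added to match infected plates; puromycin 10 μM positive, DMSO 0.5% negative; run in parallel with 48 h PbLuc assay at 37 °C, 5% CO2; viability by CellTiter-Glo luminescence, normalized to controls.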

| Structure (SMILES) | cytotoxicity at 10 µM [%] |
| --- | --- |
| CCS(=O)(=O)CC(=O)Nc1ccc2oc(C3CC3)nc2c1 | -5.4 |
| O=S(=O)(N1CCCCC1)N1CCOC2(CCCC2)C1 | -3.73 |
| O=C(Cn1ccc(=O)c2ccccc21)Nc1cnccc1O | -4.08 |
| Cc1cc(C)c(CNC(=O)N(C)Cc2cccc(F)c2)c(=O)[nH]1 | -1.62 |
| COc1cccc2c1OCC(CNC(=O)Cn1ccnc1C)C2 (stereo not given) | -150 |
| CCCNC(=O)c1nc2c(o1)CN(c1ncccn1)C2 | 1.95 |
| CC1c2ncc(Cn3cccn3)n2CCN1Cc1ccccn1 (stereo not given) | -106 |
| O=C(NC1=NCCS1)C1CSCN1C(=O)C1CCCC1 (stereo not given) | 6.8 |
| CCN(C(C)=O)C(c1ccc(Cl)cc1)c1ccccn1 (stereo not given) | -4.29 |
| CC(C)CN1CCOC[C@H](Oc2ccc(S(C)(=O)=O)cc2)C1 | -1.67 |
| Cn1c(Cn2ccnc2)nnc1C1CCN(C(=O)C2(C)CC2)CC1 | -9.7 |
| O=C1NC2(CCc3ccccc31)CCN(C(=O)c1cccnc1)C2 (stereo not given) | 5.5 |
| COCc1nc(C(=O)NS(=O)(=O)c2c(C)c(C)cc(C)c2C)cs1 | -8.01 |
| Cn1cccc(NC(=O)N2CCC(CSc3ccccc3)C2)c1=O (stereo not given) | 40.2 |
| CC(C)Cc1cc(C(=O)NCC(c2ccc(F)cc2)N(C)C)n(C)n1 (stereo not given) | -3.97 |
| O=C(NC1CC1)N1CC[C@@H](O)[C@@H]1Cc1ccccc1 | 1.91 |
| N#Cc1ccc(OCCN2CCc3c(ncn3C3CC3)C2)cc1 | -0.318 |
| CC(C)[C@H]1CN(C(=O)CO)C[C@@H]1N(C)C | 7.1 |
| COc1ccccc1OCCCN(C)c1cc(C)nc(N)n1 | 1.39 |
| O=C(C1CCOC1)N1CCN(CC(F)(F)F)c2ccccc21 (stereo not given) | -5.74 |
| Cc1noc(C)c1C(C)NC(=O)N1CCC(NC(=O)c2ccsc2)CC1 (stereo not given) | 7.07 |
| CC(C)NC(=O)c1nc(COc2ccc3c(c2)OCO3)no1 | -1.11 |

| Structure (SMILES) | cytotoxicity at 10 µM [%] |
| --- | --- |
| COCCCNC(=O)Nc1cccc2c1CCN(S(C)(=O)=O)C2 | 2.87 |
| CC(=O)N1C[C@@H](c2ccsc2)[C@@H]2CN(Cc3ccccc3C)CC[C@@H]21 | -5 |
| O=C([C@@H]1C[C@@H]2CCN(C3CCOCC3)C[C@H]2O1)N1CCOCC1 | 0.763 |
| CNC(=O)C1CN(c2ccnc(C)n2)CCN(C2CCOCC2)C1 (stereo not given) | -0.762 |
| CCCC(C)NC1CCN(c2ccc(-n3ccnc3C)cc2)CC1 (stereo not given) | -3.67 |
| CCCNC(=O)C(C)Oc1ccc(F)cc1 (stereo not given) | -3.76 |
| Cc1ncc2c(n1)CN(C(C(N)=O)c1ccc(F)cc1)CC2 (stereo not given) | -1.01 |
| CCSc1cc(C(=O)N(Cc2cnn(C)c2)C(C)C)ccn1 | 4.64 |
| Cc1cc(F)ccc1N1CCC(N2C[C@@H](C)[C@@](C)(O)C2)CC1 | 8.79 |
| N#Cc1c(F)cccc1Nc1cnn(CC(N)=O)c1 | 6.25 |
| Cc1ccccc1N1CC2(CCN(Cc3nccn3C)C2)CC1=O (stereo not given) | -81.3 |
| O=C1OCCC1N1CCN(C(=O)Cc2ccccc2Cl)CC1 (stereo not given) | -9.2 |
| O=C(CCN1CCCC1)N1CC[C@@H](c2ccc3ccccc3c2)[C@H](O)C1 | 2.97 |
| COc1ccccc1N1CCN(C(=O)CSC(C)C)C(C)C1 (stereo not given) | -3.97 |
| Cc1ccc(N2CCCC(NCc3ccc4c(c3)CCO4)C2)nn1 (stereo not given) | -16.1 |
| Cc1cc(-n2cccn2)ccc1CN1CCOCC(CN(C)C)C1 (stereo not given) | -38.2 |
| COCC(=O)N[C@H](C(=O)NC(C)c1cc(C)ccc1C)C(C)C (stereo not given in full) | 0.341 |
| Cc1oc(CNC(=O)Cc2ccc3ccccc3c2)cc1C(=O)O | 3.63 |
| CC(=O)Nc1cccc(CNC(=O)N(C)Cc2ccccc2)c1 | -2.11 |
| Cc1ccc(C2(CN(C)Cc3snnc3C)CCNCC2)nc1 | -0.355 |
| CCCN(CC(=O)N(C)C)C(=O)c1ccc(-c2nc(C)cs2)cc1 | -15.7 |
| Cc1cc(C)n(C2CCN(S(C)(=O)=O)CC2)n1 | 15.7 |

| Structure (SMILES) | cytotoxicity at 10 µM [%] |
| --- | --- |
| COC(=O)c1ccc(C(=O)N2CCC(c3nnc(C)s3)CC2)cc1 | 4.95 |
| CC(C)[C@@H]1CN(CCCOc2ccc(F)cc2)C[C@H]1NS(C)(=O)=O | -46.4 |
| O=C(CN1C=Nc2ccccc2S1(=O)=O)NCCCc1ccccc1 | -3.54 |
| COCCc1noc(Cn2c(=O)[nH]c3ccccc32)n1 | -2.03 |
| Cc1csc(C2CCCN(C(=O)Cn3ccccc3=O)C2)n1 (stereo not given) | -5.68 |
| COc1cc(N2C[C@@H]3COC[C@@H](Cc4nnc(C)o4)[C@@H]3C2)ncn1 | -112 |
| CCCc1nc(Cn2c(=O)n(C)c3ccccc32)no1 | -43 |
| Cc1cc(CCC(=O)N(C)C)nc(C2CCCCN2)n1 (stereo not given) | -2.39 |
| Cc1cnn(CC2CCCN2Cc2noc(-c3ccccc3)n2)c1 (stereo not given) | 0.441 |
| O=C1CC(C(=O)O)C2(CCN(C(=O)NCc3ccc(Cl)cc3)CC2)N1 (stereo not given) | 7.66 |
| COCC1CC2(CCN(C(=O)c3cnc4ccccc4c3)CC2)CO1 (stereo not given) | -142 |
| COCC(=O)N1CCC2(CC1)CC(CC(=O)NC1CC1)c1ccccc12 (stereo not given) | 0.873 |
| Cc1nc(CC(=O)N2CCC3(CC2)CC(=O)N(CC2CCCO2)C3)cs1 (stereo not given) | -7.85 |
| CN1C(=O)CCC12CCCN(C(=O)c1ccoc1)C2 (stereo not given) | 2.65 |
| O=C1NC(=O)c2c3c(nc(O)c21)CCCC3 | -4.69 |
| CCN(Cc1cccs1)S(=O)(=O)N(C)C(C)C | -49 |
| CCC(=O)N1CCN(C(=O)c2cn3ccsc3n2)[C@H]2CS(=O)(=O)C[C@H]21 | 4.95 |
| Cc1ccc(C2COCCN2C(=O)c2ccsc2)o1 (stereo not given) | -2.55 |
| Cc1nn(C)c2c(NCCCn3cccn3)nc(C(C)C)nc12 | 6.67 |
| CSCc1cc(C(=O)NC2(C#N)CCSC2)ccc1F (stereo not given) | -4.59 |
| O=C(CCc1ccc(Cl)cc1)N[C@@H]1CC[C@@H](O)[C@@H]1O | 3.85 |
| Cc1n[nH]c(C)c1NC(=O)CN1CCCC1c1noc(C2CC2)n1 (stereo not given) | 2.94 |

| Structure (SMILES) | cytotoxicity at 10 µM [%] |
| --- | --- |
| Cc1cc(C2CCN(S(=O)(=O)N(C)C)CC2)ccn1 | -13 |
| COC(=O)C1CCCN1C(=O)c1ccc(Br)cc1F (stereo not given) | 2.96 |
| CC(NCCCC#N)c1ccc(-c2cccnc2)cc1 (stereo not given) | 11.3 |
| COc1cccc(CN2CC[C@H](c3nnc(C)o3)C2)c1 | -0.902 |
| O=C(NCCC(O)c1ccco1)c1ccco1 (stereo not given) | 7.94 |
| COCC(=O)N1CCCC1c1cccc(C)c1C (stereo not given) | -1.32 |
| Cn1c(N2CCOCC2)nc2cc(C(=O)N3CCCOCC3)ccc21 | -1.29 |
| CCc1nccn1C1CCCN(C(=O)c2ccc(-n3ccnc3)cc2)C1 (stereo not given) | -10.8 |
| CN(Cc1cncnc1)[C@H]1CN(CC2CC2)[C@@H]2CCCO[C@@H]21 | -9.87 |
| CS(=O)(=O)Cc1cccc(C(=O)NCC2Cc3ccccc3O2)c1 (stereo not given) | -16.5 |
| O=C1C[C@@H]2[C@H](CCN2Cc2ccco2)N1c1ccsc1 | 8.55 |
| CSCC(CCO)NC(=O)Nc1cccc(Br)c1 (stereo not given) | -7.69 |
| CCn1cc(CNCCNc2ncc(Cl)cc2Cl)cn1 | -4.27 |
| CCc1ccc(C(COC)NC(=O)c2ccc(F)c(NC(C)=O)c2)o1 (stereo not given) | -11.1 |
| c1cncc(COCc2nnc3n2CCN(Cc2ccco2)C3)c1 | -4.04 |
| CC1CCC(NC(=O)c2nn(C)cc2I)CC1 (stereo not given) | 11.8 |
| Cc1cccc(C2CCCN2S(=O)(=O)N(C)C)n1 (stereo not given) | -5.5 |
| Cc1ccc2cc(CNCCCN3CCOCC3)c(=O)[nH]c2c1C | -10.1 |
| CC(=O)N[C@H]1CCO[C@@H](c2cccc(NC(=O)c3cccc(F)c3)c2)C1 | 8.75 |
| CC(C)CN1C(=O)CO[C@@H]2CN(C(=O)N3CCOCC3)C[C@H]21 | -1.68 |
| CS(=O)(=O)N1C[C@@H]2OCC(=O)N(CC3CC3)[C@@H]2C1 | -13.8 |
| COc1cc(-c2nc(CN(CCO)CCO)c(C)o2)ccc1F | -10.2 |

| Structure (SMILES) | cytotoxicity at 10 µM [%] |
| --- | --- |
| CCCc1cc(CN(C)C2CSCCSC2)n[nH]1 | 0.786 |
| COCCC1CN(Cc2cn(CCC(N)=O)c3ccccc23)CCO1 (stereo not given) | -3.15 |
| O=C(Cc1noc(C(=O)NCCO)n1)Nc1cccc(C(F)(F)F)c1 | 8.9 |
| C[C@H]1CN(c2ccccn2)C[C@@]12CCN(c1cccnc1)C2=O | -2.62 |
| CS(=O)(=O)c1cccc(S(=O)(=O)NCCCN2CCNC(=O)C2)c1 | -5.87 |
| CSC(CNS(=O)(=O)c1cnn(C)c1)c1cccc(Cl)c1 (stereo not given) | 4.63 |
| CN1C2(CCN(Cc3ccc(F)cc3)C2)c2ccccc2S1(=O)=O (stereo not given) | 13.5 |
| Cc1cn2c(n1)CCC(NC(=O)c1ccc(OCC3CC3)nc1)C2 (stereo not given) | -9.47 |
| CC(NC(=O)N1CCN(c2ccc(Cl)cc2)CC1)C(=O)N1CCSCC1 (stereo not given) | 25.4 |
| O=C(NCC1CCOCC1)[C@@H]1C[C@@H]2CCN(Cc3ccco3)C[C@H]2O1 | -8.09 |
| CCC(=O)N1CC[C@H]2[C@H](C[C@@H](CN3CCCC3)N2c2nccs2)C1 | 10.2 |
| CNC(=O)N1Cc2cc(F)ccc2C2(CCN(C)CC2)C1 | 0.595 |
| c1ccc(-n2cc(CN3CCCC3Cn3cccn3)nn2)cc1 (stereo not given) | 0.207 |
| CC1CCN(C(CNC(=O)Cn2cccn2)c2cccs2)CC1 (stereo not given) | -16 |
| CN1CC=C(c2noc(CCC(=O)N3CCOCC3)n2)CC1 | -0.687 |
| c1ccc(CCN2CCOC(CNc3cccnn3)C2)nc1 (stereo not given) | -1.56 |
| CCn1ccnc1CN1CCCN(C(=O)c2csc(C)n2)CC1 | -2.84 |
| CC(C)(C(=O)NCc1n[nH]c(=O)[nH]1)c1ccc(F)cc1 | 7.52 |
| O=C1C[C@@H]2CC[C@H](CN1)N2C(=O)CCc1ccc2c(c1)OCO2 | -5 |
| COc1ccc(C(=O)NCCNC(=O)c2cncnc2C)cc1 | 7.98 |
| Cn1cccc1C(=O)N1C[C@@H](OCc2cccnc2)[C@H]2OCCC[C@H]21 | 7.06 |
| CCNC(=O)[C@@H]1C[C@H](N)CN1C(=O)CCc1ccc(C)c(C)c1 | 3.45 |
